KCNQ1 pot: potentiators or activators of human KCNQ1 potassium channel. CHO-K1 KCNQ1, thallium flux FluxOR fluorescence; hits give high values. B-score at 10 µM. 0.35% of 310,000 active. AID 2648;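 active = fluorescence ratio B-score, a plate-corrected score, at least three library SD, with initial intensity B-score within 5 SD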
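Assay system: CHO-K1 cells stably expressing KCNQ1. Medium: assay buffer for compound exposure, DMSO matched across wells. Timing: 37 °C overnight plating, 90-min dark dye load, 20-min compound pretreatment. Signal: kinetic FluxOR fluorescence, 10 s baseline plus 110 s post-stimulus.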
KCNK3 inh: human KCNK3 channel inhibition, primary screen | O14649 | CHO-KCNK3 thallium flux, FluxOR fluorescence; hits give low values | B-score at 10 µM | 0.84% of 340,000 active | AID 602410;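 active = B-score under library mean minus 4 SD, starting fluorescence ratio at most library mean plus 5 SD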;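 note: more negative B-score means stronger inhibition of thallium flux through KCNK3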
KCNQ1 inh: human KCNQ1 channel inhibition; CHO-K1 KCNQ1, FluxOR thallium flux fluorescence; hits give high values; B-score at 10 µM; 1.3% of 310,000 active; AID 2642; P51787;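 active = compounds whose thallium flux B-score, printed positive for inhibition, exceeds three library SD while starting fluorescence stays within three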;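 note: channel opened by potassium depolarization with thallium stimulus after 20 min compound exposure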
hERG protect: hERG (human) protection from proarrhythmic block; 0.51% of 310,000 active; CHO-hERG, FluxOR thallium flux, dofetilide IC70 present; activation (rescue from dofetilide block), less the hit threshold, % at 10 µM; Q12809; AID 1511;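 active = activation above the mean of controls blocked by dofetilide plus 5 SD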;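 note: thallium influx through hERG after potassium depolarization seen as dye fluorescence rise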
KCNK9 block: inhibitors of human KCNK9 two-pore domain potassium channel | HEK293 KCNK9, FluxOR thallium flux fluorescence; hits give low values | B-score at 10 µM | 1.2% of 310,000 active | AID 488922;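 active = ratio B-score over 3 SD below the library mean, with starting fluorescence within 5 SD of its mean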;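 note: negative B-score means less thallium flux so channel inhibition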
KCNK9 block conf: confirmation of human KCNK9 potassium channel inhibitors | shares compounds with KCNK9 block | HEK293 KCNK9 cells, FluxOR thallium flux fluorescence | inhibition, % at 10 µM | 43% of 4,900 active;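 active = thallium signal inhibited by more than 5 SD of the compound-free buffer control wells, on both duplicate plates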;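 note: 0% = assay buffer control wells without compound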
Kir21 sel: selectivity of KCNK9 modulators against mouse Kir2.1. shares compounds with KCNK9 block. Kir2.1 cells, FluxOR thallium flux fluorescence. inhibition, % at 10 µM. 4% of 4,900 active. AID 492993;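 active = thallium signal drop more than 5 SD beyond the mean of the no-compound control wells, seen in both duplicate plates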;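 note: signal is fluorescence rise after thallium addition divided by baseline fluorescence; plate controls were assay buffer only for no effect and full block by chlorpromazine control for full effect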
Target sequence (P35561 whole entry, looked up): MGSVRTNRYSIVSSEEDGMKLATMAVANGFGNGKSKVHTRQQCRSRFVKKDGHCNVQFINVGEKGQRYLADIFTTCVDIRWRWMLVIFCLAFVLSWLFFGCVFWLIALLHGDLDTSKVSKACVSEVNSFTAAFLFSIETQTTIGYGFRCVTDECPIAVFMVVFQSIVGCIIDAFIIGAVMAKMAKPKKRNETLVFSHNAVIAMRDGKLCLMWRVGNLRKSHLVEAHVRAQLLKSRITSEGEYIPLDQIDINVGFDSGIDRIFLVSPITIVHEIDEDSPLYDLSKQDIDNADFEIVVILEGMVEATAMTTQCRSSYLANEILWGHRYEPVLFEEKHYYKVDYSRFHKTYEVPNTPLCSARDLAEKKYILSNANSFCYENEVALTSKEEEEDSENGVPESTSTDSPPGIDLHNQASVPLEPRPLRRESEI
HEK293 Tl ctr: non-induced cell nonspecific activity of KCNK9 modulators | 40% of 4,900 active | non-induced KCNK9-HEK293, FluxOR thallium flux | shares compounds with KCNK9 block | inhibition, % at 10 µM | AID 492997;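 active = thallium signal drop beyond 5 SD of the untreated control mean, on both duplicate plates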;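 note: plate controls were buffer only IC0 wells for no effect and SID17386958 at its maximal inhibitory level for full effect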
KCNK3 inh conf: confirmation of human KCNK3 two-pore domain potassium channel inhibitors. shares compounds with KCNK3 inh. CHO-KCNK3 thallium flux, FluxOR fluorescence; 0% buffer, 100% carvedilol maximal block. ratio percent of control, % at 10 µM. 99% of 2,400 active;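 active = ratio percent of control, averaged over triplicates, above buffer control mean plus 5 SD, cut at about 64% in these data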;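 note: ratio is the fluorescence rise from min to max over baseline after thallium stimulus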
KCNK3 uninduced: counter-screen for KCNK3 inhibitors: effect in non-induced cells. thallium flux ratio (lower = more inhibition) at 10 µM. shares compounds with KCNK3 inh. 40% of 2,400 active. non-induced KCNK3 parental cells, FluxOR thallium flux; hits give low values;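 active = thallium flux ratio, averaged over three wells, more than 5 SD below the buffer control mean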;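 note: host cells are CHO cells without KCNK3 induction; ratio is peak minus trough fluorescence over baseline then normalized to buffer controls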
Numbers without * were called inactive; i = inactive; nt = no result shown; ! = not active in a repeat. Only some compounds are listed: those with a hit (about 3.1% of all), similar ones and a draw of the others.

SMILES	KCNQ1 pot	KCNK3 inh	KCNQ1 inh	hERG protect	KCNK9 block	KCNK9 block conf	Kir21 sel	HEK293 Tl ctr	KCNK3 inh conf	KCNK3 uninduced
CC(C)(C)c1ccc(C(=O)/C(C#N)=C/c2cccs2)cc1	i	-12.1*	6*	-4.6	i	nt	nt	nt	111.3*	i
COC(=O)C(C)NC(=O)C12CC3CC(C1)CC(c1ccc(C)cc1)(C3)C2 (centres undefined)	i	i	i	-3.8	i	i	i	i	nt	nt
CCCCCCn1nc(C(=O)N(CCCC)c2c(N)n(CCC)c(=O)[nH]c2=O)c2ccccc2c1=O	nt	i	nt	nt	nt	nt	nt	nt	nt	nt
CCCCCCCCn1c2c(c(=N)c3ccccc31)CCC2	i	i	11*	-27.1	-16.1*	51.0%*	83.0%*	i	139.7*	0.139*
Clc1ccc(OCCSc2ncccn2)c2ccccc12	i	i	i	-16.4	-8.41*	i	i	49.5%*	105.7*	i
COc1ccccc1C(c1nnnn1Cc1ccco1)N1CCN(c2cccc(C)c2C)CC1 (centres undefined)	i	-11.4*	i	-7.7	-14.3*	43.0%*	i	37.5%*	130.3*	0.137*
Clc1ccc(CN(CC2CCCO2)C(c2cccs2)c2nnnn2C2CCCC2)cc1 (centres undefined)	i	-8.9*	6*	-13.0	-17.4*	60.0%*	i	48.5%*	110.3*	0.153*
O=C(N/N=C/c1cccnc1)c1cc(-c2ccccc2)nc2ccccc12	i	i	i	-9.7	i	nt	nt	nt	nt	nt
N#CC(C#N)=c1ccc2c(c1)N1C3=C(CCCC3)CC3CCCCC31N=2 (centres undefined)	i	-9.75*	14*	-28.4	-15.9*	67.0%*	i	45.0%*	130.3*	0.11*
CC(/C=N/NC(=O)c1ccncc1)=C\c1ccccc1	i	i	i	-7.4	i	nt	nt	nt	nt	nt
CN(C)CCCn1c(=S)[nH]c2sc3c(c2c1=O)CCCC3	i	i	i	-11.6	i	nt	nt	nt	nt	nt
O=S(=O)(c1cc(Cl)ccc1Cl)N1CCN(Cc2ccc3c(c2)OCO3)CC1	i	-9.71*	i	-8.7	i	i	i	26.5%*	112.7*	0.159*
N#C/C(=C/c1ccc(N2CCOCC2)o1)c1nc2ccccc2[nH]1	nt	i	nt	nt	nt	nt	nt	nt	nt	nt
COc1ccc(Cl)cc1NC(=O)CN(C)Cc1cccs1	i	-12.9*	i	-4.1	-20.8*	74.5%*	i	49.5%*	108.3*	i
O=S(=O)(Nc1c(S(=O)(=O)c2ccccc2)c2nc3ccccc3nc2n1C1CCCCC1)c1ccccc1	i	i	i	-16.9	i	i	i	i	nt	nt
O=C(O)CCSSCCC(=O)O	nt	i	nt	nt	nt	nt	nt	nt	nt	nt
Cc1ccc(C(C)NC(=O)/C(C#N)=C\c2c(C)[nH]c3ccccc23)cc1 (centres undefined)	i	i	i	-9.0	i	i	i	i	nt	nt
Clc1ccc(CSc2snnc2-c2ccccc2)cc1	i	-12.1*	i	-2.6	-8.57*	30.5%*	i	45.0%*	96.3*	i
Cc1ccc(NC(=O)C2CCN(S(=O)(=O)c3cc([N+](=O)[O-])ccc3Cl)CC2)nc1	nt	i	nt	nt	nt	nt	nt	nt	nt	nt
O=C(NNS(=O)(=O)c1ccc(F)cc1)c1cc(Cl)ccc1O	i	i	i	-11.6	i	nt	nt	nt	nt	nt
Fc1ccc(-c2csc3ncnc(N4CCN(c5ccccc5)CC4)c23)cc1	i	-10.1*	i	-5.9	-13.3*	i	i	29.5%*	117.0*	i
